Hits are enriched below; roughly 3.3% of the tested compounds scored in any of these assays.
CendR NRP1 mod – modulators of CendR peptide binding to human neuropilin-1 | FAM-RPARPAR peptide binding to NRP-1, fluorescence polarization | actives 0.85% (n = 360,000) | AID 602438 | O14786 | inhibition, % at 25 µM;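 active means inhibition or corrected inhibition above about 18%, plus a signal ratio from 0.5 to 1.5, limit read from the data, passing the limit was not always enough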
SENP8 block-1 – inhibitors of human SENP8 protease | Q96LD8 | recombinant SENP8, Nedd8 substrate fluorescence | inhibition, % at 20 µM | actives 0.64% (n = 360,000); in the data active means inhibition mostly above about 40%, no sharp cut-off; inactive means mostly below about 27%
Target sequence (Q96LD8 whole entry, looked up): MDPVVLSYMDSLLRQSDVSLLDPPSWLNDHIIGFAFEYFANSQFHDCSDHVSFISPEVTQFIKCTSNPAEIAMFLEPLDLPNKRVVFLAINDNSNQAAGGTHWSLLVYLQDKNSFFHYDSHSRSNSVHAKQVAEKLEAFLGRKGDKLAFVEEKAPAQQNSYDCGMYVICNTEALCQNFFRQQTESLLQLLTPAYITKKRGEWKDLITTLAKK
SENP7 inh – SENP7 protease inhibition; Q9BQF6; recombinant SENP7, Z-RLRGG-aminoluciferin luminescence, 40 min; inhibition, % at 5 µM; actives 1.5% (n = 330,000); AID 434973;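 active means inhibition above about 50% at the single test dose, limit read from the data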;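 further: plate controls were DMSO with enzyme for no effect and no enzyme buffer wells for full effect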
Target sequence (Q9BQF6 706-1050 limits assumed): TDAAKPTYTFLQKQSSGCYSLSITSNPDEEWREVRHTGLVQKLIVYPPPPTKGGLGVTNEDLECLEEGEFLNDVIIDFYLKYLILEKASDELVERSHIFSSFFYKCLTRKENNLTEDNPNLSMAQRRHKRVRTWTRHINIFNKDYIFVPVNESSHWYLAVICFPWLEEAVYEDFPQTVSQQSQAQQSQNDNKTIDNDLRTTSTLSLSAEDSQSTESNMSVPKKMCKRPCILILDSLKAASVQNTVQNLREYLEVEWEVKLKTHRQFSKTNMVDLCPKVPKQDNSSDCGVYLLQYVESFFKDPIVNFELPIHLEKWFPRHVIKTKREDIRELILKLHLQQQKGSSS
SENP1 FRET inh – blocks the human SENP1 SUMO protease catalytic domain | Q9P0U3 | recombinant SENP1 catalytic domain, CyPet-SUMO1-YPet FRET cleavage | inhibition, % at 10 µM | actives 0.21% (n = 360,000);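 active means inhibition at least 30% at 10 µM, raw YFP signal under a set limit, fluorescence ratio 0.5 to 1.5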;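 further: 0% = enzyme with DMSO and 100% = no enzyme wells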
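system = hSENP1 catalytic domain, recombinant | reagent = SFCypet-SUMO1-SFYpet substrate at 25 nM | doses = one dose per compound, 10 µM, 0.5% DMSO | incubation = enzyme reaction for 50 min at room temperature, dark | measured by = FRET, CFP and YFP emission | controls = no-enzyme low, enzyme-DMSO high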
SENP8 block-2 – inhibitors of human SENP8 protease; Q96LD8; purified SENP8, Z-RLRGG-aminoluciferin cleavage, luminescence; actives 1.2% (n = 330,000); inhibition, % at 10 µM; in the data active means inhibition above about 50%
SENP6 block – inhibitors of human SENP6 protease | inhibition, % at 10 µM | AID 2599 | Recombinant SENP6 catalytic domain, aminoluciferin luminescence | actives 1.8% (n = 330,000);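 active means inhibition above about 50% at the single tested dose, limit read from the data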;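 further: plate controls were DMSO wells with enzyme for no effect and DMSO wells lacking enzyme for full effect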
Starred values were filed as active, the others as inactive; i = inactive; / = no result shown.

SMILES	CendR NRP1 mod	SENP8 block-1	SENP7 inh	SENP1 FRET inh	SENP8 block-2	SENP6 block
COc1ccccc1N1CCN(C(=O)C2=CC=CN3CCS(=O)(=O)N=C23)CC1	-5	-8	7	0	-6	-3
CCc1ccc(C2CC(=O)N(c3cccc(F)c3)C3=C2C(=O)OC3)cc1 (stereo unspecified)	27*	-1	-14	0	-9	-21
COC(=O)c1cn(C(=O)c2ccc(Br)o2)c2ccccc12	25*	-20	-6	0	-12	-14
CCCc1nc2c(C)cc(Br)cn2c1Cc1ccc(OC)cc1C	6	-8	/	47	/	/
NS(=O)(=O)c1ccc(N/N=C/c2ccc(O)c(O)c2O)c([N+](=O)[O-])c1	21	106*	/	2	/	/
COc1ccc(C)cc1NC(=O)NC1CC(=O)N(c2ccc3c(c2)OCCO3)C1 (stereo unspecified)	4	9	/	-1	/	/
CCCCN1CC(O)=C(c2nc3ccccc3[nH]2)C1=N	22*	-2	14	-1	2	15
CN1CCN(C(=O)c2ccc(N(C)S(=O)(=O)c3cccs3)cc2)CC1	22*	5	0	2	6	-1
Nc1nnc(CSCc2ccc(Cl)cc2)s1	1	9	-6	0	-12	-20
CC1=C2C3OC(=O)C(C)C3CCC2(C)C=CC1=NO (stereo unspecified)	-9	3	/	1	/	/
Nc1sccc1C(=O)NC1CC1	-5	23	/	-1	/	/
CCN=c1scc(-c2ccc(F)cc2)n1/N=C/c1ccccn1	8	-11	4	-38	0	7
CN1N=C(C(=O)N=c2sc3ccccc3n2C)CCC1=O	1	-38	/	-120	/	/
O=c1c(C=NCCN2CCNCC2)c(-c2ccccc2)[nH]n1-c1ccc([N+](=O)[O-])cc1	/	/	84*	/	90*	93*
CCCc1[nH]n(-c2nc3ccccc3s2)c(=O)c1C=NCCCOC	10	20	8	1	0	-4
Cc1cccc(NC(=O)c2ccc(NCC3CCCO3)c([N+](=O)[O-])c2)c1 (stereo unspecified)	-16	25	-17	-1	-7	-6
CC(CCC(C)C(C)(C)C)[C@@H]1CC[C@H]2C3C[C@H](OS(O)(=S)=S)[C@H]4C[C@H](OS(O)(=S)=S)[C@@H](OS(O)(=S)=S)C[C@]4(C)[C@H]3CC[C@]12C (stereo partly specified) (tested in a mixture with another compound)	36*	1	8	-8	54*	-2
CC(C)NC(=O)C1(C)CSCC(=O)N1CCOc1ccccc1 (stereo unspecified)	-2	11	/	0	/	/
CC1=NN(C(N)=S)C(=O)C1N=Nc1ccc(O)cc1 (stereo unspecified)	-6	0	22	4	13	28
Cc1ccc(NC(=S)N2CCN(Cc3ccccc3)CC2)cc1	26*	4	-6	1	-6	-7
Cc1ccc(C(O)c2ncc(-c3ccccc3Cl)[nH]2)c(C)c1 (stereo unspecified)	-11	16	/	-1	/	/
Cc1c(CC(=O)O)c(=O)oc2cc(OCc3ccc(F)cc3Cl)ccc12	51*	-289	7	3	-6	3
COc1ccc(Cl)cc1Nc1nc(Cl)nc(NCCO)n1	-5	8	/	2	/	/
Cc1cccc(C(=O)Nc2scc(CC(C)C)c2C(=O)O)c1	6	-20	9	3	19	26
COc1ccc(C(=S)N2CCOCC2)cc1OC(=O)c1cc([N+](=O)[O-])c(C)c([N+](=O)[O-])c1	28*	19	7	-1	-3	-1
SMILES	CendR NRP1 mod	SENP8 block-1	SENP7 inh	SENP1 FRET inh	SENP8 block-2	SENP6 block
Cc1nn(-c2ccccc2)c(Cl)c1/C=N/O	-9	-1	6	2	-4	-11
O=C(NCc1ccco1)c1ccccc1-c1nc(-c2ccc(F)cc2)no1	-5	7	0	-2	0	3
O=C(O)CCc1ccc(-c2cccs2)o1	-15	-60	-1	-4	3	-14
O=C(Cn1ncc2c([nH]c3ccccc32)c1=O)N1CCc2ccccc2C1	16	2	-2	0	0	7
NS(=O)(=O)c1ccc(N/N=C/c2ccccc2C(=O)O)c([N+](=O)[O-])c1	-2	23	16	3	4	-5
Cc1ccc(N=Cc2cc(Cc3ccccc3Cl)cc([N+](=O)[O-])c2O)c(O)c1	-151	52*	-8	7	10	17
CCOc1ccccc1NC(=O)C(Sc1ccccc1)c1ccccc1 (stereo unspecified)	27*	9	3	1	5	-10
COCCn1c(-c2ccco2)csc1=Nc1cccnc1	-1	9	-5	0	0	4
CC1(C(=O)NCc2ccccc2)CCC(=O)N1CCc1c[nH]c2ccccc12 (stereo unspecified)	24*	17	/	0	/	/
O=c1c(-c2ccc(O)cc2)coc2c([C@@H]3O[C@H](CO)[C@@H](O)[C@H](O)[C@H]3O)c(O)ccc12	24*	i	-2	-1	0	1
Cn1c(=O)n(Cc2ccccc2)c(=O)c2c1nc(NCC1CCCO1)n2Cc1ccccc1 (stereo unspecified)	5	16	5	1	1	-8
O=C(NCC1CCCO1)c1coc2nc3ccccc3nc12 (stereo unspecified)	-18	-495	8	-55	10	7
Cc1cc(C)n2c(Nc3ccc4c(c3)OCCO4)c(-c3ccccn3)nc2n1	21*	7	/	-14	/	/
O=C1c2c(O)cccc2C(C2OC(CO)[C@@H](O)[C@H](O)[C@H]2O)c2cc(CO)cc(O)c21 (stereo partly specified)	37*	10	11	10	0	-10
O=C(CCc1ccccc1)Nc1ccc(NC(=O)c2ccco2)cc1	-9	5	1	1	10	10
O=C(/C=C/Nc1ccc(F)c(F)c1)c1ccc(Br)cc1	1	-157	67*	-63	37	48
COc1ccc(NC(=O)CN2CCN(c3c(C)cc(C)cc3C)CC2)cc1	37*	13	-2	1	7	5
O=[N+]([O-])c1ccc(O)c(C=Nc2ccc3nc(-c4ccccc4)[nH]c3c2)c1	-54	-362	64*	-21	37	71*
O=C(Nc1nsc(-c2ccccc2)n1)c1cccs1	-20	-62	62*	2	37	64*
N#C/C(=N\Nc1cccc(C(F)(F)F)c1)C(=O)c1ccsc1	7	36	-1	2	64*	88*
O=C(NCc1ccc(F)cc1F)[C@@H]1CCCN1C(=O)[C@@H]1CCCN1C(=O)c1ccccc1	0	18	/	4	/	/
Cc1cc(C(=O)Nc2cccc3ccccc23)oc1C	-3	-62	/	-3	/	/
